The species entered for data set [1] is Mus musculus. Kind of data set: Compound was evaluated for anticonvulsant activity in mice against metrazole seizures. Format: functional. Put shortly:
(§1)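 Mouse screen with oral dosing; the ED50 is given in mg/kg, po. Signs of sedation, ataxia, loss of righting reflex and death were noted after oral dosing before anticonvulsant testing.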

The species entered for data set [2] is Mus musculus. Put plainly: Compound was evaluated for anticonvulsant activity in mice against electroshock seizures. The data set is classed as functional. Put shortly:
as §1

The species named for data set [3] is Mus musculus. Put plainly: Compound was evaluated for inhibition of hind limb tonus (anticonvulsant activity) in mouse. Format: functional, Hindlimb. Put shortly: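 Maximal electroshock in mice, ip dosing. The ED50 (mg/kg) is for blocking hind limb tonic extension at each compound's time of peak effect, which was determined in min. 95% confidence limits are reported.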

The subject of data set [4] is Mus musculus. Put plainly: Compound was evaluated for inhibition of hind limb tonus (anticonvulsant activity) in mouse maximal metrazole seizures (MMS) after peroral administration. The note with it: Hindlimb, po. The data set is classed as functional.
Data set [5] in a line: Compound was tested for rotarod test in mice and TD50 value at which 50% of trained animals fall off rotarod was reported. The data set is classed as organism-based. The settings on record: mouse, in vivo. Put shortly: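 Mice trained on the rotorod, then dosed po (tested at 1 h) or ip (tested at time of peak anticonvulsant effect). Neurotoxicity scored as falling off the rod.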
In general terms: The rotarod test checks motor coordination on a turning rod.

The species named for data set [6] is Mus musculus. Put plainly: Compound was evaluated for inhibition of hind limb tonus (anticonvulsant activity ) in mouse. Format: functional, Hindlimb. The procedure, abridged: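 Maximal electroshock in mice, scoring abolition of hind-limb tonic extension. Compound given ip and tested at its time of peak effect. ED50 in mg/kg reported with 95% confidence limits.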

Where only a bound is given, the exact number is not on record here.

With `NCCc1nnc(-c2ccccc2-c2ccccc2)s1`, the results for the 50% effective dose (ED50) in the data set filed under Mus musculus [1] and in the data set listed under Mus musculus [2] were 68 mg/kg and 50 mg/kg, respectively.
For `CC(C)NCc1nnc(-c2ccccc2-c2ccccc2)s1`, in that order: 35 mg/kg and 23 mg/kg.
`CNCc1nnc(-c2ccccc2)s1`: the 50% effective dose (ED50) in the data set listed under Mus musculus [1] and in the data set listed under Mus musculus [2] was more than 200 mg/kg each time.
Take `NCCCc1nnc(-c2ccccc2-c2ccccc2)s1`: the median effective dose (ED50) in the data set listed under Mus musculus [1] and in the data set listed under Mus musculus [2] was more than 200 mg/kg throughout.
`CC(N)c1nnc(-c2ccccc2-c2ccccc2)s1` (centres undefined): the 50% effective dose (ED50) (in general, the dose that gives a 50% effect, or the effect in half of the subjects) was 32 mg/kg in the data set listed under Mus musculus [1] and 21 mg/kg in the data set listed under Mus musculus [2].
For the molecule `NCc1nnc(-c2ccccc2-c2ccccc2)s1`, the Peak effect time in the data set listed under Mus musculus [3] is 10 min. In addition, the ED50 with Mus musculus [4] was 20 mg/kg.
`CCCCCCOc1ccccc1-c1nnc(CNC)s1`: in the data set filed under Mus musculus [2], the ED50 was found to be 44 mg/kg.
Turning to `Cc1ccccc1NCc1nnc(-c2ccccc2-c2ccccc2)s1`, the ED50 in the data set listed under Mus musculus [1] and in the data set listed under Mus musculus [2] was more than 200 mg/kg in each case.
On to `NCc1nnc(Cc2ccccc2)s1`, for which the 50% effective dose (ED50) in the data set listed under Mus musculus [1] is 200 mg/kg; in the data set listed under Mus musculus [2] it was 110 mg/kg.
For the molecule `CN(C)Cc1nnc(-c2ccccc2-c2ccccc2)s1`, the 50% effective dose (ED50) in the data set filed under Mus musculus [1] turned out to be 35 mg/kg; in the data set filed under Mus musculus [2] it was 32 mg/kg.
For the molecule `c1ccc(CNCc2nnc(-c3ccccc3-c3ccccc3)s2)cc1`, the ED50 was determined as 29 mg/kg in the data set listed under Mus musculus [1] and 37 mg/kg in the data set filed under Mus musculus [2].
`CNCc1nnc(-c2ccccc2-c2ccccc2)s1`: the ED50 in the data set filed under Mus musculus [1] was determined as 20 mg/kg; in the data set listed under Mus musculus [2], 25 mg/kg.
Take `NCc1nnc(Cc2ccccc2-c2ccccc2)s1`: the ED50 in the data set filed under Mus musculus [2] was found to be 30 mg/kg.
In turn, `CCCCCCOc1ccccc1-c1nnc(CN)s1` gave an ED50 in the data set filed under Mus musculus [2] of 34 mg/kg.
For the molecule `NC(=O)N1c2ccccc2C=Cc2ccccc21` [CARBAMAZEPINE], the Peak effect time in the data set listed under Mus musculus [3] amounted to 20 min.
For `CCC1(c2ccccc2)C(=O)NC(=O)NC1=O` [PHENOBARBITAL], the TD50 (in general, the 50% point of the dose-response relation for the toxic effect studied) in data set [5] came to 86 mg/kg. In the data set filed under Mus musculus [6], this molecule came in with a Peak effect time of 30 min.
`O=C1NC(=O)C(c2ccccc2)(c2ccccc2)N1` [PHENYTOIN] yielded a Peak effect time in the data set listed under Mus musculus [6] of 60 min.
